# What was measured:
# [1] = Metabolic stability in human liver microsomes assessed as compound remaining after 30 mins; format: ADME, Microsome; details: read-out: Stability
# In short: (§1)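 Human and rat liver microsomes incubated with compound for 30 min; stability reported as percent parent compound remaining.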
# [2] = target: 11-beta-hydroxysteroid dehydrogenase 1 (Mus musculus, UniProt P50172); assay: Inhibition of mouse 11beta-HSD1 expressed in CHO-K1 cells using cortisone as substrate after 3 hrs by HTRF assay; format: cell-based
# In short: (§2)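 Cells overexpressing human or mouse 11β-HSD1 incubated with cortisone plus compound for 3 h; cortisol measured by HTRF. IC50 fitted from concentration-dependent inhibition curves; means ± SEM of triplicate experiments.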
# [3] = Metabolic stability in rat liver microsomes assessed as compound remaining after 30 mins; format: ADME, Microsome; details: read-out: Stability; in short: as §1
# [4] = target: 11-beta-hydroxysteroid dehydrogenase 1 (Homo sapiens, UniProt P28845); assay: Inhibition of human 11beta-HSD1 expressed in CHO-K1 cells using cortisone as substrate after 3 hrs by HTRF assay; format: cell-based; in short: as §2
# Mus musculus [5] = assay: Ex-vivo inhibition of 11betaHSD1 in C57BL/6 mouse liver at 20 mg/kg, po after 2 hrs by ELISA; format: functional; details: C57BL/6, Liver
# In short: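 Normal mice given 20 mpk orally; liver tissue taken 2 h after dosing and 11β-HSD1 activity measured ex vivo as % inhibition relative to vehicle.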
# Mus musculus [6] = assay: Ex-vivo inhibition of 11betaHSD1 in C57BL/6 mouse fat at 20 mg/kg, po after 2 hrs by ELISA; format: functional; details: C57BL/6, 2 h
# In short: (§3)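 Normal mice dosed orally (1, 5, 10 or 20 mpk); 11β-HSD1 activity in fat tissue measured ex vivo 2 h post-dose.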
# Cynomolgus monkey [7] = assay: Ex-vivo inhibition of 11beta-HSD1 in cynomolgus monkey inguinal fat at 10 mg/kg, po after 2 hrs by ELISA; format: functional; details: Macaca fascicularis
# In short: (§4)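 Cynomolgus monkeys dosed orally at 10 mpk; 11β-HSD1 activity measured ex vivo in shoulder, inguinal and abdominal cavity fat at 2 h. Means, n = 2 monkeys per group, versus vehicle.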
# Cynomolgus monkey [8] = assay: Ex-vivo inhibition of 11beta-HSD1 in cynomolgus monkey shoulder fat at 10 mg/kg, po after 2 hrs by ELISA; format: functional; details: Macaca fascicularis; in short: as §4
# [9] = AUC in Sprague-Dawley rat at 10 mg/kg, po; format: ADME, organism-based; set-up: dose 10 mg/kg, route oral; details: plasma
# Cytochrome P450 1A2 = target: T1, Cytochrome P450 1A2 (Homo sapiens, UniProt P05177); assay: Inhibition of CYP1A2 incubated for 20 mins prior to substrate addition measured after 20 mins by fluorimetric assay; format: ADME
# T1 sequence (P05177 whole entry): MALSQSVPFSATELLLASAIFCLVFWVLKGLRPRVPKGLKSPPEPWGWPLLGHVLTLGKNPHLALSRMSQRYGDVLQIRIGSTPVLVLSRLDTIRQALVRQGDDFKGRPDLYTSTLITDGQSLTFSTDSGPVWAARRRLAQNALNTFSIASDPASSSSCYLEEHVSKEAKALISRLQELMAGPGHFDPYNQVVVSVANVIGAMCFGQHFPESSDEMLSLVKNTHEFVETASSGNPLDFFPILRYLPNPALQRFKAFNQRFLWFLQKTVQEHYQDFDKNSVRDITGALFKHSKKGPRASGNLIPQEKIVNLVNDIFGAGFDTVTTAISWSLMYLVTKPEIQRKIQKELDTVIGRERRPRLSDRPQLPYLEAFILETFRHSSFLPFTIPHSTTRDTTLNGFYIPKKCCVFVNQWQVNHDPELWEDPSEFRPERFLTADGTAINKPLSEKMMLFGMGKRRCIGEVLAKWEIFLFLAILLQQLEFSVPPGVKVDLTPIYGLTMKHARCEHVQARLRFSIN
# Mus musculus [10] = assay: Ex-vivo inhibition of 11betaHSD1 in po dosed C57BL/6 mouse fat after 2 hrs by ELISA; format: functional, organism-based; in short: as §3
# Cynomolgus monkey [11] = assay: Ex-vivo inhibition of 11beta-HSD1 in cynomolgus monkey abdominal fat at 10 mg/kg, po after 2 hrs by ELISA; format: functional; details: Macaca fascicularis, Abdomen; in short: as §4
# [12] = Cmax in Sprague-Dawley rat at 10 mg/kg, po; format: ADME, organism-based; set-up: dose 10 mg/kg, route oral; details: in vivo
# [13] = target: T2, 11-beta-hydroxysteroid dehydrogenase type 2 (Homo sapiens) (UniProt P80365); assay: Inhibition of human 11beta-HSD2 expressed in HEK293 cells using […] as substrate at 10 uM after 24 hrs by HTRF assay; format: cell-based
# T2 sequence (whole entry): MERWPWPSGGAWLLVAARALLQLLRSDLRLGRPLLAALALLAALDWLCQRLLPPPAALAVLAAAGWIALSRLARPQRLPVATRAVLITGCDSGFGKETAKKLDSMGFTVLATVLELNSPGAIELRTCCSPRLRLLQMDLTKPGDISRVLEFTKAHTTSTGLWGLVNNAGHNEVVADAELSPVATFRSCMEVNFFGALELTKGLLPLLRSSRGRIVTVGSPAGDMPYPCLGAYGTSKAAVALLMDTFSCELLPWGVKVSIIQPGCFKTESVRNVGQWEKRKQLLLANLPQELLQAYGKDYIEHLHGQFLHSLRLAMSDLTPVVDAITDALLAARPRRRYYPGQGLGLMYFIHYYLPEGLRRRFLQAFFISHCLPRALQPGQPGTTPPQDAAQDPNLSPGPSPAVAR
# [14] = Metabolic stability in plasma at 10 uM after 30 mins; format: ADME, cell-free; details: read-out: Stability
# In short: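 Compound incubated in plasma for 30 min; stability given as percent remaining.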
# [15] = Terminal elimination half life in Sprague-Dawley rat at 10 mg/kg, po; format: ADME, organism-based; set-up: dose 10 mg/kg, route oral; details: in vivo, read-out: beta t1/2 (converted)
# Cytochrome P450 2C9 = Cytochrome P450 2C9 (Homo sapiens, UniProt P11712); assay: Inhibition of CYP2C9; format: ADME
# [16] = Cmax in cynomolgus monkey at 10 mg/kg, po; format: ADME, organism-based, Macaca fascicularis; set-up: dose 10 mg/kg, route oral; details: in vivo
# [17] = AUC in cynomolgus monkey at 10 mg/kg, po; format: ADME, organism-based, Macaca fascicularis; set-up: dose 10 mg/kg, route oral; details: plasma
# [18] = Terminal elimination half life in cynomolgus monkey at 10 mg/kg, po; format: ADME, organism-based, Macaca fascicularis; set-up: dose 10 mg/kg, route oral; details: in vivo, read-out: beta t1/2 (converted)
# Mus musculus [19] = assay: Ex-vivo inhibition of 11betaHSD1 in C57BL/6 mouse fat at 1 mg/kg, po after 2 hrs by ELISA; format: functional; details: C57BL/6, 2 h; in short: as §3
# Mus musculus [20] = assay: Ex-vivo inhibition of 11betaHSD1 in C57BL/6 mouse fat at 5 mg/kg, po after 2 hrs by ELISA; format: functional; details: C57BL/6, 2 h; in short: as §3
# Cytochrome P450 2C19 = Cytochrome P450 2C19 (Homo sapiens, UniProt P33261); assay: Inhibition of CYP2C19 incubated for 20 mins prior to substrate addition measured after 20 mins by fluorimetric assay; format: ADME
# Cytochrome P450 3A4 = Cytochrome P450 3A4 (Homo sapiens, UniProt P08684); assay: Inhibition of CYP3A4 incubated for 20 mins prior to substrate addition measured after 20 mins by fluorimetric assay; format: ADME
# Mus musculus [21] = assay: Ex-vivo inhibition of 11betaHSD1 in C57BL/6 mouse fat at 10 mg/kg, po after 2 hrs by ELISA; format: functional; details: C57BL/6, 2 h; in short: as §3
# [22] = Aqueous solubility of the compound; format: physicochemical; details: buffer
# Cytochrome P450 2D6 = Cytochrome P450 2D6 (Homo sapiens, UniProt P10635); assay: Inhibition of CYP2D6 incubated for 20 mins prior to substrate addition measured after 20 mins by fluorimetric assay; format: ADME
# [23] = Oral bioavailability in Sprague-Dawley rat at 10 mg/kg; format: ADME, organism-based; details: in vivo
# [24] = Clearance in Sprague-Dawley rat at 10 mg/kg, po; format: ADME, organism-based; set-up: dose 10 mg/kg, route oral; details: in vivo
# Chain of 11-beta-hydroxysteroid dehydrogenase 1 (Homo sapiens, UniProt P28845) (P28845 whole entry): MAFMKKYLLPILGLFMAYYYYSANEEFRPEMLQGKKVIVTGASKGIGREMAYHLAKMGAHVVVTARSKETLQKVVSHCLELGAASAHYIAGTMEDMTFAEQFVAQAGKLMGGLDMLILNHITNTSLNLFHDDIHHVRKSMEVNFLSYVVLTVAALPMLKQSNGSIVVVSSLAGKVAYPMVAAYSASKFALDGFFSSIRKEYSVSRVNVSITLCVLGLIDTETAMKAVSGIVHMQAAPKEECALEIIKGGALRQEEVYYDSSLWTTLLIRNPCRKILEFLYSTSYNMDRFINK
# Chain of 11-beta-hydroxysteroid dehydrogenase 1 (Mus musculus, UniProt P50172) (P50172 whole entry): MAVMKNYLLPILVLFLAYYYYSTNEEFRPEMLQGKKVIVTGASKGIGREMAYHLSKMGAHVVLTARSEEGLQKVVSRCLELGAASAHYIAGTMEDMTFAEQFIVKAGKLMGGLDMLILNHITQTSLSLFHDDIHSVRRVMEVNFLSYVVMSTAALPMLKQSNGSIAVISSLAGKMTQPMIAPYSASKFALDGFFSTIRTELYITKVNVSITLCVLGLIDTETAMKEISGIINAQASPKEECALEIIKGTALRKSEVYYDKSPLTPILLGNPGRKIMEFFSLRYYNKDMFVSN
# Chain of Cytochrome P450 2D6 (P10635 whole entry): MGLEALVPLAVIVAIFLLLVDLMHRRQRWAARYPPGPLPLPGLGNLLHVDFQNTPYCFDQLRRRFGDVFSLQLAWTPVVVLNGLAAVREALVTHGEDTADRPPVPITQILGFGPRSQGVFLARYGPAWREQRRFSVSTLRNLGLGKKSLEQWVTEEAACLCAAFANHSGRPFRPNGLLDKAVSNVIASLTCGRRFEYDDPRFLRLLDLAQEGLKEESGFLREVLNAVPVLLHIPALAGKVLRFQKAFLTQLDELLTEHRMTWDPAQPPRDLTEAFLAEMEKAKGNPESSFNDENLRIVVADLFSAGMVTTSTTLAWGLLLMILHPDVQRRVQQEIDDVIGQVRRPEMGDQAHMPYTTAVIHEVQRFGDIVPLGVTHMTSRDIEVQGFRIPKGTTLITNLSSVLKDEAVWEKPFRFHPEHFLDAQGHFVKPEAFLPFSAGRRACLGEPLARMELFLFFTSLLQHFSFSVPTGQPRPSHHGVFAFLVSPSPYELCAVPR
# Chain of Cytochrome P450 2C9 (P11712 whole entry): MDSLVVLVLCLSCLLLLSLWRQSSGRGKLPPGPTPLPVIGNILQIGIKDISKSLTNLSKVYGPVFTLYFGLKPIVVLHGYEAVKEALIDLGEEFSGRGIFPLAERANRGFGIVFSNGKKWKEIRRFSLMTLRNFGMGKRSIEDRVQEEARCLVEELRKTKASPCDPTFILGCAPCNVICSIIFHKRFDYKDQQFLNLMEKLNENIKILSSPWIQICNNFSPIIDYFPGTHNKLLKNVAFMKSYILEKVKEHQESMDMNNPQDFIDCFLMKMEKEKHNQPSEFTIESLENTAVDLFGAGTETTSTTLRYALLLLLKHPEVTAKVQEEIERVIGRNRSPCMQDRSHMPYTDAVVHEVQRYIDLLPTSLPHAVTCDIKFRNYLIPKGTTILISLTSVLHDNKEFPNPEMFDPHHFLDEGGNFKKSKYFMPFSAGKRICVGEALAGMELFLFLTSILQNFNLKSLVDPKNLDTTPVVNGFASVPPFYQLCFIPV
# Chain of Cytochrome P450 3A4 (P08684 whole entry): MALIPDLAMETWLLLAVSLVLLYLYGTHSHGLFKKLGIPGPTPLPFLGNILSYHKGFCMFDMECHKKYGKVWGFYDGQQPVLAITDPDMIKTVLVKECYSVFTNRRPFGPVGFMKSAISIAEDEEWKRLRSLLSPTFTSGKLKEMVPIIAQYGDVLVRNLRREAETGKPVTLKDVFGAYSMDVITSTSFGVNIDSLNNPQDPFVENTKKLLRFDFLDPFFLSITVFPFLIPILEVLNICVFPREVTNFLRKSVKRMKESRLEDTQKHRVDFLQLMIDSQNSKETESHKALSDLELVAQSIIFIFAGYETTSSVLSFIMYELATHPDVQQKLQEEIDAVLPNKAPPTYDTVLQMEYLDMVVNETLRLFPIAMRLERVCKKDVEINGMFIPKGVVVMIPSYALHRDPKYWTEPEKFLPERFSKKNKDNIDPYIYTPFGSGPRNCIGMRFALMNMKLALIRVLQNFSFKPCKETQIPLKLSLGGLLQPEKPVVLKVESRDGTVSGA
# Chain of Cytochrome P450 2C19 (P33261 whole entry): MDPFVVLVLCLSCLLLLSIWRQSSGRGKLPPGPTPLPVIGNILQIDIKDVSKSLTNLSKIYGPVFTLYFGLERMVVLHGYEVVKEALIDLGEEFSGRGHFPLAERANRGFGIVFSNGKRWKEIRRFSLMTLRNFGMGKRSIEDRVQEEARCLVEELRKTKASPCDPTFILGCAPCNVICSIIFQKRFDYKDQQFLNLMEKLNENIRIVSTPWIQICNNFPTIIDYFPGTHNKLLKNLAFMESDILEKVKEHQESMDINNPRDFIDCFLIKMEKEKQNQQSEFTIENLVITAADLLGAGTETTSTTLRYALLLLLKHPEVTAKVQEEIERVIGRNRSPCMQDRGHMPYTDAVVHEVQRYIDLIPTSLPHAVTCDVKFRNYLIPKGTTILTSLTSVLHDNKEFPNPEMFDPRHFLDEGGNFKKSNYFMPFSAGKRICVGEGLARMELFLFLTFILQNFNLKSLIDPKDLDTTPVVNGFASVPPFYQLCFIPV
structure (smiles),measurement,setting,value
NC(=O)[C@]12CC3CC(C1)[C@@H](NC(=O)CN1CCCCN(c4c(Cl)cc(Cl)cc4Cl)S1(=O)=O)C(C3)C2,remaining at 0.5 h,[1],40%
same,IC50,[2],1 nM
same,remaining at 0.5 h,[3],26%
same,IC50,[4]; read-out: IC50,1 nM
same,inhibition in vivo at 20 mg/kg,Mus musculus [5],51.4%
same,inhibition in vivo at 20 mg/kg,Mus musculus [6],59.9%
NC(=O)[C@]12CC3CC(C1)[C@@H](NC(=O)CN1CCCN(c4c(F)cc(F)cc4F)S1(=O)=O)C(C3)C2,IC50,[2],157 nM
same,IC50,[4]; read-out: IC50,20 nM
NC(=O)[C@]12CC3CC(C1)[C@@H](NC(=O)CN1CCN(c4c(Cl)cc(Cl)cc4Cl)S1(=O)=O)C(C3)C2,IC50,[2],409 nM
same,IC50,[4]; read-out: IC50,187 nM
NC(=O)[C@]12CC3CC(C1)[C@@H](NC(=O)CN1CCCN(c4cccc(F)c4)S1(=O)=O)C(C3)C2,IC50,[2],140 nM
same,IC50,[4]; read-out: IC50,50 nM
C=C1CN(CC(=O)N[C@H]2C3CC4CC2C[C@](C(N)=O)(C4)C3)S(=O)(=O)N(c2c(Cl)cc(Cl)cc2Cl)C1,IC50,[2],8 nM
same,IC50,[4]; read-out: IC50,14 nM
same,inhibition in vivo at 20 mg/kg,Mus musculus [6],82.1%
NC(=O)[C@]12CC3CC(C1)[C@@H](NC(=O)CN1CCCN(c4ccccc4)S1(=O)=O)C(C3)C2,IC50,[2],207 nM
same,IC50,[4]; read-out: IC50,17 nM
NC(=O)[C@]12CC3CC(C1)[C@@H](NC(=O)CN1CC4(CC4)CN(c4c(Cl)cc(Cl)cc4Cl)S1(=O)=O)C(C3)C2,IC50,[2],23 nM
same,IC50,[4]; read-out: IC50,5 nM
same,inhibition in vivo at 20 mg/kg,Mus musculus [6],39.6%
O=C(CN1CCCN(c2ccccc2)S1(=O)=O)NC12CC3CC(CC(C3)C1)C2,IC50,[4]; read-out: IC50,3370 nM
O=C(O)CN1CCCN(c2ccccc2)S1(=O)=O,IC50,[4]; cho-k1,Not Active
NC(=O)[C@]12CC3CC(C1)[C@@H](NC(=O)CN1CCCN(c4ccc(F)cc4)S1(=O)=O)C(C3)C2,IC50,[2],15500 nM
same,IC50,[4]; read-out: IC50,351000 nM
NC(=O)[C@]12CC3CC(C1)[C@@H](NC(=O)CN1CCCN(c4ccccc4F)S1(=O)=O)C(C3)C2,IC50,[2],170 nM
same,IC50,[4]; read-out: IC50,14 nM
CN(CC(=O)N[C@H]1C2CC3CC1C[C@](C(N)=O)(C3)C2)S(=O)(=O)N(C)c1c(Cl)cc(Cl)cc1Cl,remaining at 0.5 h,[1],21%
same,IC50,[2],2 nM
same,remaining at 0.5 h,[3],7%
same,IC50,[4]; read-out: IC50,1 nM
same,inhibition in vivo at 20 mg/kg,Mus musculus [5],57.8%
same,inhibition in vivo at 20 mg/kg,Mus musculus [6],33.3%
CC1(C)CN(CC(=O)N[C@H]2C3CC4CC2C[C@](C(N)=O)(C4)C3)S(=O)(=O)N(c2c(Cl)cc(Cl)cc2Cl)C1,IC50,[2],26 nM
same,IC50,[4]; read-out: IC50,5 nM
same,inhibition in vivo at 20 mg/kg,Mus musculus [6],29.9%
CC1CCN(c2c(Cl)cc(Cl)cc2Cl)S(=O)(=O)N1CC(=O)N[C@H]1C2CC3CC1C[C@](C(N)=O)(C3)C2 (mixture of isomers),remaining at 0.5 h,[1],94%
same,IC50,[2],70 nM
same,remaining at 0.5 h,[3],70%
same,IC50,[4]; read-out: IC50,1 nM
same,inhibition in vivo at 20 mg/kg,Mus musculus [6],74.5%
O=C(CN1CCCN(CCc2ccccc2)S1(=O)=O)NC1C2CC3CC(C2)CC1C3 (stereo not given),IC50,[4]; read-out: IC50,1660 nM
CC1CN(CC(=O)N[C@H]2C3CC4CC2C[C@](C(N)=O)(C4)C3)S(=O)(=O)N(c2c(Cl)cc(Cl)cc2Cl)C1 (mixture of isomers),inhibition in vivo at 10 mg/kg,Cynomolgus monkey [7],83%
same,inhibition in vivo at 10 mg/kg,Cynomolgus monkey [8],87%
same,AUC,[9],15700 ng·h/mL
same,INH,Cytochrome P450 1A2,> 100 µM
same,inhibition,Mus musculus [10],Dose-dependent effect
same,inhibition in vivo at 10 mg/kg,Cynomolgus monkey [11],81%
same,remaining at 0.5 h,[1],93%
same,Cmax,[12],3100 ng/mL
same,inhibition,[13],20%
same,"remaining at 0.5 h, 10 µM",[14],100%
same,IC50,[2],2 nM
same,half-life,[15],3.8 h
same,remaining at 0.5 h,[3],78%
same,INH,Cytochrome P450 2C9,> 100 µM
same,Cmax,[16],6400 ng/mL
same,AUC,[17],35600 ng·h/mL
same,half-life,[18],3.4 h
same,inhibition in vivo at 1 mg/kg,Mus musculus [19],76.6%
same,inhibition in vivo at 5 mg/kg,Mus musculus [20],90.4%
same,INH,Cytochrome P450 2C19,> 100 µM
same,IC50,[4]; read-out: IC50,1 nM
same,INH,Cytochrome P450 3A4,> 100 µM
same,inhibition in vivo at 10 mg/kg,Mus musculus [21],90.7%
same,solubility,[22],361 µM
same,INH,Cytochrome P450 2D6,> 100 µM
same,bioavailability,[23],68.8%
same,CL/F,[24],11.7 mL/min/kg
same,inhibition in vivo at 20 mg/kg,Mus musculus [6],95.9%
NC(=O)[C@]12CC3CC(C1)[C@@H](NC(=O)CN1CCCN(c4c(Cl)cc(Cl)cc4Cl)S1(=O)=O)C(C3)C2,remaining at 0.5 h,[1],61%
same,IC50,[2],4 nM
same,remaining at 0.5 h,[3],57%
same,IC50,[4]; read-out: IC50,1 nM
same,inhibition in vivo at 20 mg/kg,Mus musculus [5],83.7%
same,inhibition in vivo at 20 mg/kg,Mus musculus [6],92.1%
